# Data published in PMC6331719 (The EMBO Journal, 2018).
# Square brackets hold non-standard residues; d marks the D form. Ends that are not written are not given here. Peptide text beside a SMILES is read from it. * marks the point of attachment. DON = [N-]=[N+]=CC(=O)CC[C@H](N)C(=O)O; Cbz = O=C(OCc1ccccc1)*
# Key:
# [1] = system: TG2 and CFTR; assay: Co-immunoprecipitation of TG2 and CFTR, Caco-2 cells; assay type: cell-based, human; settings: Caco-2, pre-treatment
# [2] = system: Caco‐2 and T84 cells; assay: Cell viability of Caco-2 / T84 cells; assay type: cell-based, human; settings: 3 h
# [3] = target: NBD1 (Homo sapiens, UniProt P13569, F429S/F494N/Q637R); assay: NBD1 ATPase activity; assay type: biochemical
# Chain of NBD1 (P13569 389-678 F429S/F494N/Q637R): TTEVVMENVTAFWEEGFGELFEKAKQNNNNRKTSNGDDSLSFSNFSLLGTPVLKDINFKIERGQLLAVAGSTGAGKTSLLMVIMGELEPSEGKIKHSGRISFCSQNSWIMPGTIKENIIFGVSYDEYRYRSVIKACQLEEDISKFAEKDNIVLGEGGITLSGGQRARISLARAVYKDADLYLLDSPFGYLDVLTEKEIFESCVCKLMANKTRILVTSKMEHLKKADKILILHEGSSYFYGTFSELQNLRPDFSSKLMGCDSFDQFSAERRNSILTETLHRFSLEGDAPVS
# [4] = system: CFTR (Caco‐2 cells); assay: Ussing chamber, CFTR-dependent Cl- secretion in Caco-2 cells; assay type: cell-based, human; settings: for Effect on forskolin-inducible chloride current: Caco-2 or T84, 3 h, peptides 20 μg/ml, PT gliadin 500 μg/ml
# Procedure, shortened: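 Caco-2 or T84 monolayers grown on 0.4-μm Transwells to 800–1,200 Ω cm2, then mounted in Ussing chambers. Ringer both sides, 37°C, gassed with 95% O2/5% CO2. Cells pretreated 3 h with peptides (20 μg/ml) or PT gliadin (500 μg/ml), or given bath peptides (100 μM, 3–5 min) after 100 μM amiloride. VX-770 10 μM for 5 min. Forskolin 20 μM; peak CFTRinh172-sensitive Isc.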
# [5] = system: CFTR; assay: Co-immunoprecipitation of CFTR with biotinylated peptide, Caco-2 cells; assay type: binding, human; settings: Caco-2, biotinylated peptide, 1 h
# [6] = system: recombinant human NBD1 (rhNBD1); assay: Surface plasmon resonance, rhNBD1; assay type: binding; settings: CM5 chip, 20°C, HEPES pH 7.4, 2 mM ATP, 5 mM MgCl2; at least three independent experiments
# Procedure, shortened: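 NBD1 was recombinant human residues 389–678, immobilised by amine coupling to 2000 RU; a blank flow cell served as reference. Running buffer also contained 150 mM NaCl, 0.05% Tween-20 and 1 mM DTT, at a flow of 20 μl/min. Each run used three start-up buffer injections, a zero control, then a concentration series of peptide analyte.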
# [7] = system: TG2; assay: TG2 activity and TG2-catalysed crosslinking in Caco-2 cells; assay type: cell-based, human; settings: Caco-2, Z-DON or TG2 siRNA
# [8] = system: CFTR (Caco-2 and T84 cells); assay: Iodide efflux by SPQ in intestinal epithelial cells; assay type: cell-based, human; settings: forskolin stimulation, 20 μg/ml 3 h, n = 3
# [9] = system: celiac PBMC; assay: Caco-2 / celiac PBMC bidimensional co-culture, cytokine release; assay type: cell-based, human; settings: lower compartment, celiac vs control PBMC
# [10] = system: TG2 and NBD1; assay: Blue native PAGE, peptide with TG2 and rhNBD1; assay type: binding, human; settings: Ca2+-activated TG2, biotinylated peptide
# Procedure, shortened: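 Recombinant proteins and the indicated peptides were pre-incubated together at 4°C for 30 min in buffer. Samples were then run under native conditions to preserve peptide/protein complexes.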
# [11] = system: enterocytes / T cells; settings: ref Maiuri et al, 2003; Meresse et al, 2009; Barone et al, 2014; cited from earlier work
# [12] = target: wild‐type human NBD1[389–673], without any solubilizing mutations (human, UniProt P13569-1 389-673); assay: native gel or EMSA
# Chain of wild‐type human NBD1[389–673], without any solubilizing mutations (P13569 389-673, change not shown): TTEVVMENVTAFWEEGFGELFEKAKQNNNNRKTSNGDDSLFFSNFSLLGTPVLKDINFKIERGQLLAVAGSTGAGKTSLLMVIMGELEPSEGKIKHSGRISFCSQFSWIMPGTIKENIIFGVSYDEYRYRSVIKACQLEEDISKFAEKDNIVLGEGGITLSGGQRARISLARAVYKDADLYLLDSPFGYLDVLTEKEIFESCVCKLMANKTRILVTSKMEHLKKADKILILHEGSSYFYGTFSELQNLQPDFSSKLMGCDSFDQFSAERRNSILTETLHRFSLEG
molecule,measurement,setting,value
CC(=O)OCOC(=O)CN(CC(=O)OCOC(C)=O)c1ccccc1OCCOc1ccccc1N(CC(=O)OCOC(C)=O)CC(=O)OCOC(C)=O [BAPTA‐AM],Prevention of P31–43-induced TG2–CFTR interaction,[1],prevented
"LGQQQPFPPQQPY-NH2 [P31–43, LGQQQPFPPQQPY]",Effect on cell viability,[2],did not affect cell viability
same,IC50,[3],55.1 µM
LGQAAPFPPAAPY [4QA],Inhibition of CFTR function by modified peptide,"[4]; Caco-2, 1 h",largely unable to inhibit CFTR function
same,Co-immunoprecipitation with CFTR,[5],marginal interaction with CFTR protein
same,SPR binding to rhNBD1,[6],strongly reduced as compared to unmutated P31–43
COC(=O)[C@H](CC(C)C)NC(=O)[C@@H]1CCCN1C(=O)[C@@H](NC(=O)[C@H](CCC(=O)C=[N+]=[N-])NC(=O)OCc1ccccc1)C(C)C [Z‐DON] (Cbz-[DON]VPL-OMe),Inhibition of P31–43-induced glutamine-lysine bonds in CFTR immunoprecipitates,[7],undetectable
same,Prevention of P31–43-induced TG2–CFTR interaction,[1],prevented
GAVAAVGVVAGA [PGAV],Effect on forskolin-inducible chloride current,[4],"but not P57–68, P33‐mer or PGAV"
same,Effect on rate of iodide efflux,[8],not by P57–68 or PGAV
LQLQPFPQPQLPY PQPQLPYPQPQLPYPQPQPF [P33‐mer],Effect on forskolin-inducible chloride current,[4],"but not P57–68, P33‐mer or PGAV"
QLQPFPQPQLPY [P57–68],Effect on forskolin-inducible chloride current,[4],"but not P57–68, P33‐mer or PGAV"
same,SPR binding to rhNBD1,[6],failed to induce any signal
same,IFN-γ production,[9],but not the P57–68 or P31–43 alone
same,Effect on rate of iodide efflux,[8],not by P57–68 or PGAV
same,Binding to TG2 and complex formation with NBD1,[10],but not P57–68
same,Enterocyte stress / T cell activation,[11],activating T cells in the absence of any toxic effect on epithelial cells
"LGQQQPFPPQQPY (also: biotin tag, position not given here) [biotinylated P31–43]",binding result,[12],binds
